The values below come from ChEMBL document CHEMBL3271965, “Synthesis and anti-DNA -virus activity of the 5'-monophosphate and the cyclic 3',5'-monophosphate of 9-(beta-D-xylofuranosyl) guanine” (J Med Chem, 1976).

Converted amounts (≈) assume the structure as drawn. The source made the active and inactive calls. The rule behind the calls is not given here.

In one data set the test system is Human alphaherpesvirus 2. Nature of the data set: Antiviral activity against Herpesvirus 2 infected in human KB cells assessed as virus-induced cytopathic effect after 72 hrs. It is filed as functional, organism-based. In outline:
(§1)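 KB (human nasopharyngeal carcinoma) monolayers, 18-24 h old, infected with 320 CCID₅₀ of herpes virus type 1 or type 2. Compound added within 15 min at half-log dilutions from 1000 to 1 μg/ml. Incubated 72 h at 37°. CPE scored microscopically 0-4. Virus rating is the summed (virus control − treated) CPE differences across drug levels, halved at levels showing partial toxicity.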
Background: Damage to the host cells serves as the signal in cytopathic effect assays.

Data set [1] deals with Human alphaherpesvirus 1. Briefly: Antiviral activity against Herpesvirus 1 123 infected in Swiss mouse assessed as increase in survival at MTD, ic administered as single dose 6 hrs post infection relative to control. The format is functional, organism-based. An outline of the steps:
(§2)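 18-20-g Swiss mice inoculated intracerebrally with an LD₇₅ of herpes virus type 1 strain 123 to induce encephalitis. One intracerebral drug treatment given 6 h after virus inoculation. Survivors counted against untreated infected controls.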

The next data set deals with Vaccinia virus. Nature of the data set: Antiviral activity against Vaccinia virus infected in human KB cells assessed as virus-induced cytopathic effect after 72 hrs. The format is functional, organism-based. Conditions: Orthopoxvirus vaccinia.
Data set [2] can be described thus: Cytotoxicity against human KB cells after 72 hrs. It is filed as cell-based.
Data set [3] relates to Human alphaherpesvirus 1. Nature of the data set: Antiviral activity against Herpesvirus 1 infected in human KB cells assessed as virus-induced cytopathic effect after 72 hrs. It is filed as functional. The settings on record: Human alphaherpesvirus 1, 72 h. In outline:
as §1

Data set [4] in a line: Therapeutic index, ratio of MTD for Swiss mouse to MID for Herpesvirus 1 123 infected in Swiss mouse. The settings on record: read-out: TI. In outline: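 Therapeutic index = maximum tolerated dose / minimum inhibitory dose, based on survivors/total among treated infected mice. The ic regimen was a single MTD dose at 6 h post-inoculation. The ip regimen was b.i.d. ×9 from 4 h. Uninfected toxicity controls were run alongside.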

Data set [5] deals with Human alphaherpesvirus 1. Nature of the data set: Antiviral activity against Herpesvirus 1 123 infected in Swiss mouse assessed as increase in survival at 0.31 to 1.25 mg/kg, ic administered as single dose 6 hrs post infection relative to control. It is filed as functional, organism-based. In outline:
as §2

Another data set deals with Mus musculus. Nature of the data set: Toxicity in Swiss mouse assessed as weight loss at 52 mg/kg/day, ip. It is filed as organism-based. On the set-up: route intraperitoneal. Conditions: in vivo. An outline of the steps: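 Uninfected toxicity-control Swiss mice (18-20 g) dosed intraperitoneally b.i.d. ×9 at 104 or 52 mg/kg/day, in parallel with the infected groups. Body weight and survivors/total recorded.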

The test system of data set [6] is Human alphaherpesvirus 1. Nature of the data set: Antiviral activity against Herpesvirus 1 123 infected in Swiss mouse assessed as increase in survival time at 26 mg/kg/day, ip relative to control. The format is functional, organism-based. An outline of the steps:
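Dosed intraperitoneally b.i.d. for 9 days, starting 4 h after virus inoculation. Infected animals were compared with saline controls. Survival time was assessed by t test.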

Data set [7] deals with Human alphaherpesvirus 1. Briefly: Antiviral activity against Herpesvirus 1 123 infected in Swiss mouse assessed as increase in survival at 52 mg/kg/day, ip. It is filed as functional, organism-based. An outline of the steps:
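Encephalitis induced in 18-20-g Swiss mice by intracerebral LD₇₅ of herpes virus type 1 strain 123. Drug given intraperitoneally b.i.d. ×9 starting 4 h post-inoculation at 104, 52 or 26 mg/kg/day, with saline controls. Survivors/total compared by Fisher's exact test; survival time compared by t test.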

Take `Nc1nc(O)c2ncn([C@@H]3O[C@H](COP(=O)(O)O)[C@H](O)[C@H]3O)c2n1`: the result with Human alphaherpesvirus 2 and in the data set on Human alphaherpesvirus 1 [1] was Active. Moreover, in the data set with Vaccinia virus, the result was inactive. The compound also showed an MCC at 72 h in data set [2] of 3.2 µg/mL. In addition, the MIC in the data set on Human alphaherpesvirus 1 [3] worked out at 10 µg/mL (≈ 27.5 µM).
In the case of `Nc1nc(O)c2ncn([C@@H]3O[C@H](CO)[C@H](O)[C@H]3O)c2n1`, the result with Human alphaherpesvirus 2 and in the data set on Human alphaherpesvirus 1 [1] was Active. Also, the result in the data set with Vaccinia virus was inactive. Also, the MIC with Human alphaherpesvirus 1 [3] stood at 10 µg/mL (≈ 35.3 µM).
As for `Nc1ncnc2c1ncn2[C@@H]1O[C@H](CO)[C@@H](O)[C@@H]1O` [VIDARABINE], the result in the data set with Human alphaherpesvirus 2, in the data set on Human alphaherpesvirus 1 [1] and in the data set with Vaccinia virus was Active. The MCC at 72 h in data set [2] was determined as 3.2 µg/mL. Moreover, in the data set on Human alphaherpesvirus 1 [3], the MIC amounted to 3.2 µg/mL (≈ 12 µM).
As for `Nc1nc2c(ncn2[C@@H]2O[C@@H]3COP(=O)(O)O[C@@H]3[C@H]2O)c(=O)[nH]1`, the selectivity ratio in data set [4] was not below 4. Besides, the outcome in the data set on Human alphaherpesvirus 1 [5], with Human alphaherpesvirus 2, in the data set on Human alphaherpesvirus 1 [1] and in the data set on Human alphaherpesvirus 1 [7] was Active. In addition, the Activity result in the data set with Mus musculus is “Toxic”. Further, in the data set on Vaccinia virus, the result was inactive. In [2], this compound gave an MCC at 72 h of 32 µg/mL. In the data set on Human alphaherpesvirus 1 [6], the Survival result is “Active”. In addition, in the data set on Human alphaherpesvirus 1 [3], the MIC worked out at 32 µg/mL (≈ 92.7 µM).
Compound `Nc1nc2c(ncn2[C@@H]2O[C@H](CO)[C@H](O)[C@H]2O)c(=O)[nH]1` registered an MCC at 72 h in data set [2] of 10 µg/mL.
